According to ChEMBL document CHEMBL1140836, “Hybrid angiogenesis inhibitors: synthesis and biological evaluation of bifunctional compounds based on 1-deoxynojirimycin and aryl-1,2,3-triazoles” (Bioorg Med Chem Lett, 2008):
Active and inactive are the calls of the source. The calls are words filed in the database; no cut-off is given here.

Experiments:
[1] = molecular target: T1, Alpha-glucosidase (Geobacillus stearothermophilus, UniProt P94451); assay: (§1) Inhibition of alpha glucosidase from bacillus stearothermophilus
T1 sequence (P94451 whole entry): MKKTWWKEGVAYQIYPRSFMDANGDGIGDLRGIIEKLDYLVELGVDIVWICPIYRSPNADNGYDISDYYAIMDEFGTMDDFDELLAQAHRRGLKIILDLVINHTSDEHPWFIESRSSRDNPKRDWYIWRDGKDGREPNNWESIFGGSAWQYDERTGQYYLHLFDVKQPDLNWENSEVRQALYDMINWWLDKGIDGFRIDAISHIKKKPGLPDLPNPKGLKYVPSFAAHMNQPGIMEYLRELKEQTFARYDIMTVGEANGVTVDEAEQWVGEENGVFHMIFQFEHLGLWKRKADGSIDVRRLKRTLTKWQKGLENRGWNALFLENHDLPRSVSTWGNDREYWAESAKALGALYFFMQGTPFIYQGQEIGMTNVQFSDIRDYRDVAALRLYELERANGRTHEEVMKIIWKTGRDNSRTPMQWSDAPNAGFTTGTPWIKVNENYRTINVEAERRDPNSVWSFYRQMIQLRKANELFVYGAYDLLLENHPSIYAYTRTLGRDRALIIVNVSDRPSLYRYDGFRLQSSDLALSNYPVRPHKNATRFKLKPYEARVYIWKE

[2] = (§2) Growth inhibition of bovine BAEC by MTT assay; assay type: functional, cell-based; conditions: Bos taurus
How it was run: (§3)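 BAECs in RPMI 1640 with 10% heat-inactivated FBS, 3 × 10³ cells/well, seeded overnight, then exposed to compounds (10⁻⁶–10⁻³ M) for 48 h at 37 °C, 5% CO₂. MTT added to 0.5 mg/mL final, 3 h at 37 °C; formazan dissolved in DMSO, absorbance at 570 nm. Quadruplicate wells, experiments repeated at least twice; IC₅₀ determined.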

[3] = tested on: BAEC; assay: Antiangiogenesis activity in bovine BAEC cells assessed as inhibition of tube formation on Matrigel at 0.2 mM; assay type: functional, cell-based; conditions: Bos taurus
How it was run: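 BAECs pretreated with compound (0.2 mM) 24 h, harvested, 3 × 10⁴ cells/0.1 ml in RPMI 1640 with 10 ng/mL bFGF plus 0.2 mM compound (controls bFGF only), layered on growth factor–reduced Matrigel polymerized 1 h at 37 °C; 8 h at 37 °C, 5% CO₂. Tubes counted in at least five microscope fields, averaged per field; repeated at least twice.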

[4] = tested on: BAEC; assay: as §2; assay type: functional, cell-based; conditions: Bos taurus; how it was run: as §3
[5] = molecular target: T2, Alpha-glucosidase (Geobacillus stearothermophilus) (UniProt P94451); assay: as §1
T2 sequence (whole entry): T1 sequence (P94451 whole entry)

[6] = molecular target: Methionine aminopeptidase 2 (Homo sapiens) (UniProt P50579); assay: Inhibition of MetAP2
Methionine aminopeptidase 2 (Homo sapiens), sequence (P50579 2-478 limits assumed): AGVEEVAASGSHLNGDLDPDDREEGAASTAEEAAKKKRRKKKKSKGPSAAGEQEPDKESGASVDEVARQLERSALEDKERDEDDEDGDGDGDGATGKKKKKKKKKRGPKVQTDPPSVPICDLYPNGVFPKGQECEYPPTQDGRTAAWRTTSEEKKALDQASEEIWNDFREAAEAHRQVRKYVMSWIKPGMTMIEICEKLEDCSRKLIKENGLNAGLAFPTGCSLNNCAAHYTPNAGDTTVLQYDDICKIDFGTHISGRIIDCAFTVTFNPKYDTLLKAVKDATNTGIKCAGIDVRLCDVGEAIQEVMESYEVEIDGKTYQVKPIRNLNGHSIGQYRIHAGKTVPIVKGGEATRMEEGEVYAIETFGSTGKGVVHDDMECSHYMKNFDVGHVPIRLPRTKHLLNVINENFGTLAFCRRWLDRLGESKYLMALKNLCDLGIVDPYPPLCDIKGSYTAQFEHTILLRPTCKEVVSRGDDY

| IC50 [1] | Activity [5] | Activity [6] | SMILES | IC50 [2] | Activity [3] | Activity [4] |
| --- | --- | --- | --- | --- | --- | --- |
| 1.15 µM | – | – | OC[C@@H]1[C@@H](O)[C@H](O)[C@@H](O)CN1CCCCCCCCOc1cccc(-c2cnn[nH]2)c1 | 105 µM | – | – |
| 2.41 µM | – | – | OC[C@@H]1[C@@H](O)[C@H](O)[C@@H](O)CN1CCCCCCOc1cccc(-c2cnn[nH]2)c1 | 610 µM | inactive | – |

The next lines start with the molecule.

| SMILES | IC50 [1] | Activity [5] | Activity [6] | IC50 [2] | Activity [3] | Activity [4] |
| --- | --- | --- | --- | --- | --- | --- |
| OC[C@@H]1[C@@H](O)[C@H](O)[C@@H](O)CN1CCCCOc1cccc(-c2cnn[nH]2)c1 | 6.07 µM | – | – | 797 µM | inactive | – |
| OC[C@H]1NC[C@H](O)[C@@H](O)[C@@H]1O | – | – | – | – | – | inactive |
| COc1cccc(-c2cnn[nH]2)c1 | – | inactive | Active | 347 µM | – | – |
